Results published in ChEMBL document CHEMBL1137020, “Role of the rapA gene in controlling antibiotic resistance of Escherichia coli biofilms” (2007).
≈ marks a conversion by molar mass, not a printed value. Calls of active or inactive are those of the source.

How the values were obtained:
Escherichia coli [1] = assay: Antimicrobial activity against Escherichia coli isolate AMG1 24 hrs biofilms at 0.03 ug/ml to 0.12 ug/ml after 24 hrs by microtiter plate count method; format: functional, organism-based
Procedure, shortened: (§1)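 Microtiter plate biofilms grown 24 h, then exposed 24 h to a range of norfloxacin concentrations. Survival counted as CFU and expressed as percent of 10^8 CFU/ml for each strain.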

Escherichia coli [2] = assay: Antimicrobial activity against Escherichia coli isolate AMG1 24 hrs biofilms after 24 hrs relative to control; format: functional; procedure, shortened: as §1
Escherichia coli [3] = assay: Antimicrobial activity against tetracycline-resistant Escherichia coli U1 rapA mutant grown as planktonic cells after 24 hrs by spectrophotometric method; format: functional; conditions: U1, 24 h
Procedure, shortened: (§2)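 Wells with 100 and 200 μl LB inoculated to OD600 0.06 and grown 24 h at 37°C without shaking. Medium then replaced with LB containing penicillin G (0–250 μg/ml) for 24 h, and growth read by OD. MIC for planktonic cells and MICadh for biofilm taken as the concentration giving 50% growth reduction versus unexposed control. Biofilm contribution derived from the 100/200 μl OD relation.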

Escherichia coli [4] = assay: Antimicrobial activity against wild type Escherichia coli isolate AMG1 grown as biofilms after 24 hrs by spectrophotometric method; format: functional; conditions: AMG1, 24 h
Procedure, shortened: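 Triplicate microtiter wells held 100 and 200 μl LB, inoculated at OD600 0.06 and grown 24 h at 37°C without shaking. Liquid was replaced with LB containing penicillin G at 0–250 μg/ml, and growth was read by plate reader 24 h later. The biofilm contribution came from an equation correlating the two volumes' OD. MICadh is the concentration giving 50% growth reduction versus unexposed control.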

Escherichia coli [5] = assay: Antimicrobial activity against tetracycline-resistant Escherichia coli U1 rapA mutant grown as biofilms after 24 hrs by spectrophotometric method; format: functional; conditions: U1, 24 h; procedure, shortened: as §2
Escherichia coli [6] = assay: Antimicrobial activity against wild type Escherichia coli isolate AMG1 grown as planktonic cells after 24 hrs by spectrophotometric method; format: functional; conditions: AMG1, 24 h; procedure, shortened: as §2
Escherichia coli [7] = assay: Antimicrobial activity against Escherichia coli isolate AMG1 24 hrs biofilms at 350 ug/ml after 1 hr by microtiter plate count method; format: functional
Procedure, shortened: (§3)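 Biofilms were grown 24 h in microtiter plate wells and exposed to penicillin G at 350 μg/ml for 1 h. Viability was counted by CFU plating and compared with untreated control biofilms grown identically. Values are averages of at least three independent determinations ±1 standard deviation. Strain differences were tested by two-tailed Student's t test.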

Escherichia coli [8] = assay: Antimicrobial activity against tetracycline-resistant Escherichia coli U1 rapA mutant 24 hrs biofilms assessed as viability at 350 ug/ml after 1 hr by microtiter plate count method; format: functional
Procedure, shortened: (§4)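 Biofilms grown 24 h in microtiter plate wells, then exposed to penicillin G at 350 μg/ml for 1 h. Viability by plate count (CFU) against untreated controls. At least three independent determinations, mean ±1 SD. Strain differences tested by Student's two-tailed t test.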

Escherichia coli [9] = assay: Antimicrobial activity against Escherichia coli AMG1 isolate 24 hrs flow cell-generated biofilms using BacLight staining by CSLM; format: functional, organism-based
Procedure, shortened: (§5)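 Penicillin G 350 μg/ml was given in flowing medium for 1 h, with controls kept on antibiotic-free flow. LIVE/DEAD BacLight was stopped in place for 5 min and then rinsed. CSLM green/(red+green) integrated intensity, thresholded, gave percent survival versus untreated controls.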

Escherichia coli [10] = assay: Antimicrobial activity against tetracycline-resistant Escherichia coli U1 rapA mutant flow cell-generated 24 hrs biofilms using BacLight staining by CSLM; format: functional, organism-based
Procedure, shortened: (§6)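 Biofilms grown 24 h in Plexiglas flow cells on M9-Casamino Acid medium under flow. Penicillin G 350 μg/ml in flowing medium for 1 h; controls kept on medium alone. LIVE/DEAD BacLight (Syto9/propidium iodide) injected, flow halted 5 min, then rinsed. CSLM images thresholded. Survival taken as green/(red+green) fluorescence relative to untreated controls.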

Escherichia coli [11] = assay: Antimicrobial activity against tetracycline-resistant Escherichia coli U1 rapA mutant nylon membrane cultivated 24 hrs biofilms at 350 ug/ml after 1 hr; format: functional
Procedure, shortened: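 Nylon membranes (1×1 cm) in LB inoculated at OD600 0.1 and grown 24 h at 37°C. Medium replaced with LB ± penicillin G 350 μg/ml for 1 h. Membranes rinsed and vortexed 2 min in M9 salts, then diluted and plated in quadruplicate on LB agar for CFU.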

Escherichia coli [12] = assay: Antimicrobial activity against wild type Escherichia coli K-12 flow cell-generated 24 hrs biofilms at 350 ug/ml after 1 hr using BacLight staining by CSLM; format: functional; procedure, shortened: as §5
Escherichia coli [13] = assay: Antimicrobial activity against kanamycin-resistant Escherichia coli K-12 M1 W3110 deltarapA mutant flow cell-generated 24 hrs biofilms at 350 ug/ml after 1 hr using BacLight staining by CSLM; format: functional; procedure, shortened: as §6
Escherichia coli [14] = assay: Antimicrobial activity against wild type Escherichia coli K-12 24 hrs biolflim at 350 ug/ml after 1 hr by microtiter plate count method; format: functional, organism-based; procedure, shortened: as §3
Escherichia coli [15] = assay: Antimicrobial activity against kanamycin-resistant Escherichia coli K-12 M1 W3110 deltarapA mutant 24 hrs biolflim at 350 ug/ml after 1 hr by microtiter plate count method; format: functional, organism-based; procedure, shortened: as §4
Escherichia coli [16] = assay: Antimicrobial activity against kanamycin-resistant Escherichia coli U6 deltayhcQ mutant 24 hrs biofilms at 350 ug/ml after 1 hr by microtiter plate count method; format: functional; procedure, shortened: as §4
Escherichia coli [17] = assay: Antimicrobial activity against kanamycin-resistant Escherichia coli K-12 M2 W3110 deltayhcQ mutant 24 hrs biolflim at 350 ug/ml after 1 hr using BacLight staining; format: functional; procedure, shortened: as §6

CCn1cc(C(=O)O)c(=O)c2cc(F)c(N3CCNCC3)cc21
Activity (Escherichia coli [1]): Active

O=C(N[C@H](CO)[C@H](O)c1ccc([N+](=O)[O-])cc1)C(Cl)Cl [CHLORAMPHENICOL]
Activity (Escherichia coli [2]): 40%

CC1(C)S[C@@H]2[C@H](NC(=O)Cc3ccccc3)C(=O)N2[C@H]1C(=O)O [PENICILLIN G]
MIC (Escherichia coli [3]): 50 µg/mL (≈ 150 µM)
MIC (Escherichia coli [4]): 250 µg/mL (≈ 748 µM)
MIC (Escherichia coli [5]): 125 µg/mL (≈ 374 µM)
MIC (Escherichia coli [6]): 50 µg/mL (≈ 150 µM)
Activity (Escherichia coli [7]): 35%
Activity (Escherichia coli [8]): 71%
Activity (Escherichia coli [9]): inactive
Activity (Escherichia coli [10]): Active
Activity (Escherichia coli [11]): 30%
Activity (Escherichia coli [12]): 22%
Activity (Escherichia coli [13]): 71%
Activity (Escherichia coli [14]): Active
Activity (Escherichia coli [15]): Active
Activity (Escherichia coli [16]): 55%
Activity (Escherichia coli [17]): 31%

GENTAMICIN
Activity (Escherichia coli [2]): 40%
